Key:
[1] = target: Substance-P receptor (Cavia porcellus) (UniProt P30547); experiment: Compound was evaluated for antagonism of contractile response of guinea pig ileum longitudinal smooth muscle (GPI) at tachykinin receptor 1; assay type: functional, tissue-based
Summary of the method: (§1)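 Isolated longitudinal smooth muscle of ileum from male Dunkin-Hartley guinea-pigs (300–600 g), killed by concussion and exsanguination. Contraction to SP methyl ester (NK-1 agonist). At least two control agonist curves, then one antagonist concentration per preparation. Concentration-ratio read graphically at half-maximal response. pK_B = log(CR−1) − log[antagonist]. Mean ± SE over four to eight tissues.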

[2] = target: T1, Substance-K receptor (Rattus norvegicus) (UniProt P16610); experiment: Compound was evaluated for antagonism of contractile response of rat colon muscularis mucosae (RC) at tachykinin receptor 2; assay type: functional, tissue-based; conditions: Muscularis mucosa
T1 sequence (whole entry): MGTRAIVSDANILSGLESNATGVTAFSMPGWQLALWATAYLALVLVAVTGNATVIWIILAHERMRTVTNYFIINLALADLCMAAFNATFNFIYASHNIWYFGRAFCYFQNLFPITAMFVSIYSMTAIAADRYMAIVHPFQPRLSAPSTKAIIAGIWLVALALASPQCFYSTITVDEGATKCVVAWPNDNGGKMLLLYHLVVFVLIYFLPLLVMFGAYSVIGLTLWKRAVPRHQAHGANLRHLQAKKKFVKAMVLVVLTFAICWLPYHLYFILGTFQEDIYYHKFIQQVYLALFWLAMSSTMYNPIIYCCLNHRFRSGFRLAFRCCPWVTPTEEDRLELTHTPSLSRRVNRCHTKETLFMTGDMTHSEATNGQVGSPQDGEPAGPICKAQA
Summary of the method: (§2)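 Colon muscularis mucosae from male AHA rats (250–500 g), killed by concussion and exsanguination. Contraction to neurokinin A (NK-2). At least two control agonist curves, then a single antagonist concentration per tissue. Equiactive agonist concentration-ratio taken at half-maximal response. pK_B = log(CR−1) − log[antagonist]. Mean ± SE over four to eight preparations.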

[3] = target: T1, Substance-K receptor (Rattus norvegicus); experiment: Compound was evaluated for antagonism of contractile response of rat colon muscularis mucosae (RC) at Tachykinin receptor 2; assay type: functional, tissue-based; conditions: Muscularis mucosa; summary of the method: as §2
[4] = target: Substance-P receptor (Cavia porcellus) (UniProt P30547); experiment: Compound was evaluated for antagonism of contractile response of guinea pig ileum longitudinal smooth muscle (GPI) at Tachykinin receptor 1; assay type: functional, tissue-based; summary of the method: as §1
[5] = target: T2, Neuromedin-K receptor (Rattus norvegicus) (UniProt P16177); experiment: Compound was evaluated for antagonism of contractile response of rat portal vein at tachykinin receptor 3; assay type: functional
T2 sequence (whole entry): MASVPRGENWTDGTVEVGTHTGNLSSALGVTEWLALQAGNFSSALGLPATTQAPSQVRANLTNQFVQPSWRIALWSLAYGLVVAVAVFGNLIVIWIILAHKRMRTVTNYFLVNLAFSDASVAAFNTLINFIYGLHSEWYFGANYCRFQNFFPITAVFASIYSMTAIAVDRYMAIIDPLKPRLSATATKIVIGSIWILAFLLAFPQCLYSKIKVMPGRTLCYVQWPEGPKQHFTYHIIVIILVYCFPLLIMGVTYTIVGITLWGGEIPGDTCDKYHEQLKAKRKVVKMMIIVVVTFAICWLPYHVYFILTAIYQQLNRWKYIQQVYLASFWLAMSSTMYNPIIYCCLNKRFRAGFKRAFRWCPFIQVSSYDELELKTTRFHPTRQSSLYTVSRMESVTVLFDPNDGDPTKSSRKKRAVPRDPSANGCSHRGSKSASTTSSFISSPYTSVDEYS
Summary of the method: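 Everted portal vein from male AHA rats (250–500 g). Contraction to senktide (NK-3). Agonist curves were repeated at least twice before exposure to one antagonist concentration per preparation. Concentration-ratio estimated graphically at the half-maximal level. pK_B = log(CR−1) − log(molar antagonist). Mean ± SE of four to eight tissues.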

Substance-P receptor (Cavia porcellus), sequence (P30547 whole entry): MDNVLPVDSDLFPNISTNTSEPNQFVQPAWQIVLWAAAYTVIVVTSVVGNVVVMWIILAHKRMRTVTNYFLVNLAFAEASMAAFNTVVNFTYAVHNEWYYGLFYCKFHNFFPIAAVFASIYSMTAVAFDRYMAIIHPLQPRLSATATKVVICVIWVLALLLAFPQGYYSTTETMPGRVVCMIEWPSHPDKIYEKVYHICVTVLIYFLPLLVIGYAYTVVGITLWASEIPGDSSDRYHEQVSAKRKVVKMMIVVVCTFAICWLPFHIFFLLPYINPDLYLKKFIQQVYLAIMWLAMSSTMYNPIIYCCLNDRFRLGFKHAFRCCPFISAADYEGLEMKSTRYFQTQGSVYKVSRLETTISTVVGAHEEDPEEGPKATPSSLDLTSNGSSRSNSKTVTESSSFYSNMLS

Structure (SMILES)	pKB [1]	pKB [2]	pKB [3]	pKB [4]	pKB [5]
CCCC[C@H](NC(=O)[C@@H]1CCCN1C(=O)[C@H]1CCCN1C(=O)[C@H](Cc1ccccc1)NC(=O)[C@H]1CCCN1C(=O)[C@H](C)NC(=O)[C@H](CCCN=C(N)N)NC(=O)OC(C)(C)C)C(N)=O	4.5	5.2	–	–	–
CCCC[C@H](NC(=O)[C@@H]1CCCN1C(=O)[C@H]1CCCN1C(=O)[C@H](Cc1ccccc1)NC(=O)[C@@H](Cc1c[nH]c2ccccc12)NC(=O)[C@H](C)NC(=O)[C@H](N)CCC(=O)OCc1ccccc1)C(N)=O	–	–	7.2	< 5.5	–
CCCC[C@H](NC(=O)[C@@H]1CCCN1C(=O)[C@H]1CCCN1C(=O)[C@H](Cc1ccccc1)NC(=O)[C@@H](Cc1c[nH]c2ccccc12)NC(=O)[C@H](C)NC(=O)[C@H](CCC/N=C(\N)N[N+](=O)[O-])NC(=O)OC(C)(C)C)C(N)=O	5.5	8.2	–	–	5.2
CCCC[C@H](NC(=O)[C@@H]1CCCN1C(=O)[C@H]1CCCN1C(=O)[C@H](Cc1ccccc1)NC(=O)[C@@H](Cc1c[nH]c2ccccc12)NC(=O)[C@H](C)NC(=O)[C@@H](CCCN=C(N)N)NC(=O)OC(C)(C)C)C(N)=O	5.7	5.2	–	–	–
CCCC[C@H](NC(=O)[C@H](CC(C)C)NC(=O)[C@@H](Cc1c[nH]c2ccccc12)NC(=O)[C@H](Cc1ccccc1)NC(=O)[C@@H](Cc1c[nH]c2ccccc12)NC(=O)[C@H](C)NC(=O)[C@H](CCCN=C(N)N)NC(=O)OC(C)(C)C)C(N)=O	6.9	6.5	–	–	–
CCCCCNC(=O)[C@@H]1CCCN1C(=O)[C@H]1CCCN1C(=O)[C@H](Cc1ccccc1)NC(=O)[C@@H](Cc1c[nH]c2ccccc12)NC(=O)[C@H](C)NC(=O)[C@H](CCCN=C(N)N)NC(=O)OC(C)(C)C	5.8	7.6	–	–	–
CCCC[C@H](NC(=O)C1CCCN1C(=O)[C@H]1CCCN1C(=O)[C@H](Cc1ccccc1)NC(=O)[C@@H](Cc1c[nH]c2ccccc12)NC(=O)CCCCNC(=O)OC(C)(C)C)C(N)=O (stereo not given in full)	–	–	7.6	–	–
CCCC[C@H](NC(=O)[C@H](CC(C)C)NC(=O)[C@@H](Cc1c[nH]c2ccccc12)NC(=O)[C@H](Cc1ccccc1)NC(=O)[C@@H](Cc1c[nH]c2ccccc12)NC(=O)[C@H](C)NC(=O)[C@@H](N)CCCN=C(N)N)C(N)=O	6	6.2	–	–	< 4.6
CCCC[C@H](NC(=O)[C@@H]1CCCN1C(=O)[C@H]1CCCN1C(=O)[C@H](Cc1ccccc1)NC(=O)[C@@H](Cc1c[nH]c2ccccc12)NC(=O)[C@H](C)NC(=O)[C@@H](N)CCCN=C(N)N)C(N)=O	4.7	5.9	–	–	< 4.6
CSCC[C@H](NC(=O)[C@@H]1CCCN1C(=O)[C@H]1CCCN1C(=O)[C@H](Cc1ccccc1)NC(=O)[C@@H](Cc1c[nH]c2ccccc12)NC(=O)[C@H](C)NC(=O)[C@H](CCCN=C(N)N)NC(=O)OC(C)(C)C)C(N)=O	< 4.5	6.2	–	–	–
C[C@H](NC(=O)[C@H](CCCN=C(N)N)NC(=O)OC(C)(C)C)C(=O)N[C@H](Cc1c[nH]c2ccccc12)C(=O)N[C@@H](Cc1ccccc1)C(=O)N1CCC[C@@H]1C(=O)N1CCC[C@H]1C(=O)NCC(N)=O	5.3	7	–	–	–
CCCC[C@H](NC(=O)[C@H](CC(C)C)NC(=O)[C@@H](Cc1c[nH]c2ccccc12)NC(=O)[C@H](Cc1ccccc1)NC(=O)[C@@H](Cc1c[nH]c2ccccc12)NC(=O)[C@H](CCC(N)=O)NC(=O)[C@H](CCCN=C(N)N)NC(=O)OC(C)(C)C)C(N)=O	7.1	6.5	–	–	–
CCCC[C@H](NC(=O)[C@@H]1CCCN1C(=O)[C@H]1CCCN1C(=O)[C@H](Cc1ccccc1)NC(=O)[C@@H](Cc1c[nH]c2ccccc12)NC(=O)[C@H](C)NC(=O)[C@H](CCCN=C(N)N)NC(=O)OCc1ccccc1)C(N)=O	6.7	7.5	–	–	–
CNC(=O)[C@@H]1CCCN1C(=O)[C@H]1CCCN1C(=O)[C@H](Cc1ccccc1)NC(=O)[C@@H](Cc1c[nH]c2ccccc12)NC(=O)[C@H](C)NC(=O)[C@H](CCCN=C(N)N)NC(=O)OC(C)(C)C	5.1	7.5	–	–	–
CCCC[C@H](NC(=O)[C@H](CC(C)C)NC(=O)[C@@H](Cc1c[nH]c2ccccc12)NC(=O)[C@H](Cc1ccccc1)NC(=O)[C@@H](Cc1c[nH]c2ccccc12)NC(=O)[C@H](CCC(N)=O)NC(=O)[C@@H](N)CCCN=C(N)N)C(N)=O	6.4	5.7	–	–	–
CCCC[C@H](NC(=O)[C@@H]1CCCN1C(=O)[C@H]1CCCN1C(=O)[C@H](Cc1ccccc1)NC(=O)[C@@H](Cc1c[nH]c2ccccc12)NC(=O)[C@H](C)NC(=O)[C@H](CCCN=C(N)N)NC(=O)OC(C)(C)C)C(N)=O	5.8	8.2	–	–	< 4.6
CCCC[C@H](NC(=O)[C@@H]1CCCN1C(=O)[C@H]1N(C(=O)[C@H](Cc2ccccc2)NC(=O)[C@@H](Cc2c[nH]c3ccccc23)NC(=O)[C@H](C)NC(=O)[C@@H](N)CCCN=C(N)N)CSC1(C)C)C(N)=O	–	–	5.9	4.7	–
CCCC[C@H](NC(=O)[C@@H]1CCCN1C(=O)CNC(=O)[C@H](Cc1ccccc1)NC(=O)[C@@H](Cc1c[nH]c2ccccc12)NC(=O)[C@H](C)NC(=O)[C@@H](N)CCCN=C(N)N)C(N)=O	4.8	< 4.6	–	–	< 4.6
CCCC[C@H](NC(=O)[C@@H]1CCCN1C(=O)[C@H]1CCCN1C(=O)[C@H](Cc1ccccc1)NC(=O)[C@@H](Cc1ccccc1)NC(=O)[C@H](C)NC(=O)[C@H](CCCN=C(N)N)NC(=O)OC(C)(C)C)C(N)=O	–	6.4	–	–	–
CCCC[C@H](NC(=O)[C@@H]1CCCN1C(=O)[C@H]1CCCN1C(=O)[C@H](Cc1ccccc1)NC(=O)[C@@H](C)NC(=O)[C@H](C)NC(=O)[C@H](CCCN=C(N)N)NC(=O)OC(C)(C)C)C(N)=O	4.8	5.6	–	–	–
CCCC[C@H](NC(=O)[C@@H]1CCCN1C(=O)[C@H]1CCCN1C(=O)[C@H](Cc1ccccc1)NC(=O)[C@@H](Cc1c[nH]c2ccccc12)NC(=O)[C@H](C)NC(=O)[C@@H](CCC(=O)OCc1ccccc1)NC(=O)OC(C)(C)C)C(N)=O	6	7.1	–	–	–
CCCC[C@H](NC(=O)[C@@H]1CCCN1C(=O)[C@H]1CCCN1C(=O)[C@H](Cc1ccccc1)NC(=O)[C@@H](Cc1c[nH]c2ccccc12)NC(=O)[C@H](C)NC(=O)[C@H](CCCCN)NC(=O)OC(C)(C)C)C(N)=O	–	–	7.1	4.8	–
CCCC[C@H](NC(=O)[C@@H]1CCCN1C(=O)[C@H]1CCCN1C(=O)[C@H](Cc1ccccc1)NC(=O)[C@@H](Cc1c[nH]c2ccccc12)NC(=O)[C@H](C)NC(=O)[C@H](CCC(=O)OCc1ccccc1)NC(=O)OC(C)(C)C)C(N)=O	6.6	7.4	–	–	–
CCCC[C@H](NC(=O)[C@@H]1CCCN1C(=O)[C@H]1CCCN1C(=O)[C@H](Cc1ccccc1)NC(=O)[C@@H](Cc1c[nH]c2ccccc12)NC(=O)[C@H](C)NC(=O)[C@H](CCCN=C(N)N)NC(C)=O)C(N)=O	4.6	5.6	–	–	–
CCCC[C@H](NC(=O)[C@@H]1CCCN1C(=O)[C@H]1CCCN1C(=O)[C@H](Cc1ccccc1)NC(=O)[C@@H](Cc1c[nH]c2ccccc12)NC(=O)[C@H](C)NC(=O)[C@H](CCC(=O)O)NC(=O)OC(C)(C)C)C(N)=O	–	–	6.5	< 4.5	–
CCCC[C@H](NC(=O)[C@@H]1CCCN1C(=O)[C@H]1CCCN1C(=O)[C@H](Cc1ccccc1)NC(=O)[C@H](Cc1c[nH]c2ccccc12)NC(=O)[C@H](C)NC(=O)[C@H](CCCN=C(N)N)NC(=O)OC(C)(C)C)C(N)=O	< 5	6.4	–	–	–

From ChEMBL document CHEMBL1125477, “Highly potent and selective heptapeptide antagonists of the neurokinin NK-2 receptor” (J Med Chem, 1992)
